# Test results as given in publication PMC4511165 (Biochemistry, 2015).
# Entries after “also recorded” stand apart in the source; their conditions may differ.
# What was measured:
# [1] = molecular target: T1, MMP-14/MT1-MMP (ectodomain, soluble MT1-MMP) (Homo sapiens, UniProt P50281); assay: HPLC-monitored hydrolysis of peptomeric THPs by MT1-MMP; assay type: biochemical; conditions: room temperature, 24 h; MALDI-TOF MS / HPLC of products
# How it was run: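 Soluble ectodomain was activated with 0.1 equiv trypsin-3 for 1 h at 37 °C. Trypsin was quenched with 100 equiv AEBSF for 15 min at room temperature, then the enzyme was diluted in cold TSB*Zn (pH 7.5). Substrates were pre-equilibrated in TSB at 4 °C for 24 h. Reactions used 20 nM enzyme at 1:1000 enzyme:substrate for 24 h at room temperature (some also at 37 °C). Reactions were quenched with 50 mM EDTA; triplicate RP-HPLC integration at 220 nm, MALDI-TOF for products.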
# MMP-13 [2] = molecular target: T2, MMP-13 (Homo sapiens, UniProt P45452); assay: HPLC-monitored hydrolysis of peptomeric THPs by MMP-13; assay type: biochemical; conditions: 24 h; for cleavage site, MMP-13: room temperature, MALDI-TOF MS / HPLC of products
# How it was run: (§1)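 Full-length human enzymes were activated with 1 mM […] for 60 min at 37 °C, then diluted to 100 nM in ice-cold TSB*Zn (Tris, NaCl, CaCl2, ZnCl2, Brij-35, pH 7.5). Substrates were pre-equilibrated in TSB at 4 °C for 24 h. Reactions used 20 nM enzyme at 1:1000 enzyme:substrate for 24 h at room temperature (some also at 37 °C). Reactions were quenched with 50 mM EDTA; triplicate RP-HPLC peak integration at 220 nm, with MALDI-TOF identifying products.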
# MMP-8 [3] = molecular target: T3, MMP-8 (Homo sapiens, UniProt P22894); assay: HPLC-monitored hydrolysis of peptomeric THPs by MMP-8; assay type: biochemical; conditions: room temperature, 24 h; MALDI-TOF MS / HPLC of products
# How it was run: as §1
# MMP-1 [4] = molecular target: T4, MMP-1 (Homo sapiens, UniProt P03956); assay: HPLC-monitored hydrolysis of peptomeric THPs by MMP-1; assay type: biochemical; conditions: room temperature, 24 h; MALDI-TOF MS / HPLC of products
# T4 sequence (P03956 100-469): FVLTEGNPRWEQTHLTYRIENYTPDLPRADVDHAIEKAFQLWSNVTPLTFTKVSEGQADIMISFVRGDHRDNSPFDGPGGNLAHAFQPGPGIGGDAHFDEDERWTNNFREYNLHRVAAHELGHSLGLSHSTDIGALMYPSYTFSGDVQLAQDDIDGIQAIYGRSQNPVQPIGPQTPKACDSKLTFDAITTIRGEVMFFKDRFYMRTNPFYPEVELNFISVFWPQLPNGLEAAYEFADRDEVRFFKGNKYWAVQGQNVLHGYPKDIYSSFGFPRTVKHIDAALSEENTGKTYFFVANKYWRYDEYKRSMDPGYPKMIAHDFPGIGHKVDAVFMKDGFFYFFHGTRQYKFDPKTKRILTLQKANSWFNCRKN
# How it was run: as §1
# MMP-1 [5] = molecular target: T4, MMP-1; assay: Inhibition of MMP-1 by non-cleaved peptomers; assay type: biochemical; conditions: MS-1 up to 200 µM; concentration for MS-2 not given; data not shown
# MMP-8 [6] = molecular target: T3, MMP-8; assay: Inhibition of MMP-8 by non-cleaved peptomers; assay type: biochemical; conditions: MS-1 up to 200 µM; concentration for MS-2 not given; data not shown
# MMP-13 [7] = molecular target: T2, MMP-13; assay: Inhibition of MMP-13 by non-cleaved peptomers; assay type: biochemical; conditions: MS-1 up to 200 µM; concentration for MS-2 not given; data not shown
# MMP-14/MT1-MMP = MMP-14/MT1-MMP (Homo sapiens, UniProt P50281); assay: Inhibition of MT1-MMP by non-cleaved peptomers; assay type: biochemical; conditions: MS-1 up to 200 µM; concentration for MS-2 not given; data not shown
# MMP-1 [8] = molecular target: T4, MMP-1; assay: Hydrolysis of fluorogenic; assay type: biochemical; conditions: 30 °C; for hydrolysis of fluorogenic peptomer by MMP-1: FRET kinetic assay, TSB*Zn buffer
# How it was run: (§2)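 Enzymes were activated with 1 mM […] at 37 °C for 60 min and diluted in TSB*Zn. The Mca/Dnp substrate was equilibrated in TSB at 4 °C for 24 h and quantified at 363 nm (εDnp 15900 M−1 cm−1). Twelve 1:1 dilutions were made from a 100 µM stock, and enzyme was added from a 100 nM 20× stock. Fluorescence was read every 8 s for 600 s at 30 °C, with a final read at 24 h. The 25 µM sample was analysed by HPLC for % cleavage; triplicate.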
# MMP-8 [9] = molecular target: T3, MMP-8; assay: Hydrolysis of fluorogenic; assay type: biochemical; conditions: 30 °C; for hydrolysis of fluorogenic peptomer by MMP-8: FRET kinetic assay, TSB*Zn buffer
# How it was run: as §2
# [10] = molecular target: T1, MMP-14/MT1-MMP (ectodomain, soluble MT1-MMP); assay: Hydrolysis of fluorogenic; assay type: biochemical
# How it was run: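 Soluble ectodomain was activated with 0.1 equiv trypsin-3 for 1 h at 37 °C, quenched with AEBSF and diluted in TSB*Zn. The Mca/Dnp substrate was equilibrated in TSB at 4 °C for 24 h and quantified at 363 nm. Twelve 1:1 dilutions were made from a 100 µM stock, and enzyme was added from a 100 nM 20× stock. Fluorescence was read every 8 s for 600 s at 30 °C, with a final read at 24 h. The 25 µM sample was analysed by HPLC for % cleavage; triplicate.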
# MMP-3 = MMP-3 (Homo sapiens, UniProt P08254); assay: Hydrolysis of Ac-pfTHP-1 by noncollagenolytic MMP-3; assay type: biochemical; conditions: data not shown
# MMP-13 [11] = molecular target: T2, MMP-13; assay: Hydrolysis of fluorogenic; assay type: biochemical
# How it was run: as §2
# CD thermal transition = assay type: physicochemical; conditions: decrease relative to α1(I)772–786 THP
# [12] = RP-HPLC, 25 µM peptomer, 24 h, data not shown
# [13] = RP-HPLC, 25 µM peptomer, 30 °C, 24 h, data not shown
# T3 sequence (P22894 101-467): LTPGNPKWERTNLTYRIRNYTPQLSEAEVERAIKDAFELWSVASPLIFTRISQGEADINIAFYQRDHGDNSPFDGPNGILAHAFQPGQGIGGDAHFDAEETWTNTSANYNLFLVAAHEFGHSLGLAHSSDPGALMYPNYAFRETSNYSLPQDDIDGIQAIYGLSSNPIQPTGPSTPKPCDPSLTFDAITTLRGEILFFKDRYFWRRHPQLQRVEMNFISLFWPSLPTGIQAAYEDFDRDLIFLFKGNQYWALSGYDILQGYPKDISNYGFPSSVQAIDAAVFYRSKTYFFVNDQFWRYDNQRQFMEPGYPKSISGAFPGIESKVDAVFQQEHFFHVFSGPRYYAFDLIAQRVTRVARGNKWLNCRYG
# Sequence of MMP-3 (P08254 100-477, species assumed): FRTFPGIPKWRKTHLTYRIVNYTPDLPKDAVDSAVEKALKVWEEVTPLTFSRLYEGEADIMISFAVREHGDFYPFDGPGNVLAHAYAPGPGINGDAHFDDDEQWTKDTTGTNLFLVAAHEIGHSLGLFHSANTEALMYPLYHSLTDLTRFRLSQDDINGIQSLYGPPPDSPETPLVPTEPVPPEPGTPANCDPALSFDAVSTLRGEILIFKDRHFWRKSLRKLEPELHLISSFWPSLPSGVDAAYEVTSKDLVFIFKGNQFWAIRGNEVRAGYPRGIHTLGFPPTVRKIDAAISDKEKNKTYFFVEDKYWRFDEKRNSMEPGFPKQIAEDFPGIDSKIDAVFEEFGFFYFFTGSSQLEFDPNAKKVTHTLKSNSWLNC
substance,measurement,setting,value
(GPO)4GPQGIAGQRGVVG-NLeu-O(GPO)4-NH2 [MS-7],"cleavage site, MT1-MMP",[1],Gly775–Ile776 bond
same,difference in MMP-13 hydrolysis versus parent THP,"MMP-13 [2]; 37 °C, RP-HPLC, peptomer better substrate than parent THP",2 fold
same,"cleavage site, MMP-13",MMP-13 [2],Gly775–Ile776 bond
same,"cleavage site, MMP-8",MMP-8 [3],Gly775–Ile776 bond
same,"cleavage site, MMP-1",MMP-1 [4],Gly775–Ile776 bond
(GPO)4-GPQG-NIle-AGQRGVVGLO(GPO)4-NH2 [MS-1],inhibition of MMP-1,MMP-1 [5],No inhibition
same,inhibition of MMP-8,MMP-8 [6],No inhibition
same,inhibition of MMP-13,MMP-13 [7],No inhibition
same,inhibition of MT1-MMP,MMP-14/MT1-MMP,No inhibition
(GPO)4GPQGWAGQRGVVG-NLeu-O(GPO)4-NH2 [MS-10],"cleavage site, MT1-MMP",[1],Gly775-Trp776 bond; also recorded: occurring at several bonds
same,"cleavage site, MMP-13",MMP-13 [2],Gly775-Trp776 bond
same,"cleavage site, MMP-8",MMP-8 [3],Gly775-Trp776 bond
Ac-(GPO)4-GP-Lys(Mca)-G-Sar-AGQRGV-Lys(Dnp) G-NLeu-O(GPO)4-NH2 [Ac-pfTHP-1],hydrolysis of fluorogenic peptomer by MMP-1,MMP-1 [8],unable to hydrolyze
same,hydrolysis by MMP-1,MMP-1 [8]; [12],< 1%
same,hydrolysis of fluorogenic peptomer by MMP-8,MMP-8 [9],unable to hydrolyze
same,hydrolysis by MMP-8,MMP-8 [9]; [12],< 2%
same,hydrolysis by MT1-MMP,[10]; [13],22%
same,"cleavage sites of fluorogenic peptomer, MT1-MMP",[10],Gly781–Val782 and Arg780–Gly781 bonds
same,hydrolysis by MMP-3,MMP-3,not able to hydrolyze
same,hydrolysis by MMP-13,MMP-13 [11]; [13],65%
same,"cleavage site of fluorogenic peptomer, MMP-13",MMP-13 [11],between Gly778 and Gln779
(GPO)4GPQ-Sar-IAGQRGVVG-NLeu-GLO(GPO)4- NH2 [MS-9],"cleavage site, MT1-MMP",[1],between Sar775 and Ile776
same,"cleavage site, MMP-13",MMP-13 [2],between Sar775 and Ile776
same,Tm lower than that of parent THP by,CD thermal transition,13.5 °C
same,"cleavage site, MMP-8",MMP-8 [3],between Sar775 and Ile776
same,"cleavage site, MMP-1",MMP-1 [4],between Sar775 and Ile776
(GPO)4G-Sar-QGIAGQRGVVGLO(GPO)4-NH2 [MS-4],Tm lower than that of parent THP by,CD thermal transition,4 °C
(GPO)4GPQ-Sar-IAGQRGVVGLO(GPO)4-NH2 [MS-3],"cleavage site, MT1-MMP",[1],between Sar775 and Ile776
same,"cleavage site, MMP-13",MMP-13 [2],between Sar775 and Ile776
same,Tm lower than that of parent THP by,CD thermal transition,20 °C
same,"cleavage site, MMP-8",MMP-8 [3],between Sar775 and Ile776
same,"cleavage site, MMP-1",MMP-1 [4],between Sar775 and Ile776
(GPO)4GP-Lys(Mca)-G-Sar-AGQRGV-Lys(Dnp)-G- NLeu-O(GPO)4-NH2 [pfTHP-1],hydrolysis of fluorogenic peptomer by MMP-1,MMP-1 [8],unable to hydrolyze
same,hydrolysis of fluorogenic peptomer by MMP-8,MMP-8 [9],unable to hydrolyze
same,"cleavage sites of fluorogenic peptomer, MT1-MMP",[10],Gly781–Val782 and Arg780–Gly781 bonds
same,"cleavage site of fluorogenic peptomer, MMP-13",MMP-13 [11],between Gly778 and Gln779
